Data: ChEMBL document CHEMBL4513216, “Probing the Open Global Health Chemical Diversity Library for Multistage-Active Starting Points for Next-Generation Antimalarials” (ACS Infect Dis, 2020)

Experiment: Toxicity liver stage against HepG2, at 10uM
Format: cell-based
Design: test concentration 10 uM, cell line HepG2-A16-CD81EGFP
Details: human, HepG2-A16-CD81EGFP cells; read-out: INHIBITION
How it was run: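 Uninfected HepG2-A16-CD81EGFP cells, 3 × 10^3 per well, 1536-well, plated on prespotted compound at 10 μM final, parasite-free screening media added to match infected plates; puromycin 10 μM positive, DMSO 0.5% negative; run in parallel with 48 h PbLuc assay at 37 °C, 5% CO2; viability by CellTiter-Glo luminescence, normalized to controls.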

Compound	cytotoxicity at 10 µM
Cc1ccc(CN2Cc3nnn(C)c3C(COCCN(C)C)C2)s1 (stereo not given)	-7.25%
Cc1nn(C)c(C)c1CCC(=O)N1CC(c2cccnc2)C1	-4.84%
Cc1cc(C(=O)N2C[C@H](CO)C[C@H](CN3CCOCC3)C2)nc(C)n1	9.91%
Cc1ccc(CN2CCc3nnc(CN4CCCC4=O)n3CC2)s1	1.02%
O=C1COC2(CCN(Cc3ccncc3)CC2)CN1c1ccccc1	-126%
Cc1noc(C)c1CCCNC(=O)C1CCN(C(C)C)CC1	-7.01%
N#Cc1ccc(N2CCC3(CCC(=O)N3CCN3CCCC3)CC2)nc1	-114%
Cc1nc(C2CCCC2)sc1C(N)=O	-5.03%
O=C1CC(c2ccc(C(=O)O)cc2)c2ncn(-c3cccc(Cl)c3)c2N1 (stereo not given)	-2.17%
Cc1noc(C)c1S(=O)(=O)N(CC(N)=O)CC(C)C	-6.46%
Cn1cc(C(=O)N2CCCC(Cc3cncc4ccccc34)C2)cn1 (stereo not given)	-13.2%
COC(=O)c1ccc(OCCn2cnc(C#N)n2)cc1	-2.01%
CC1=N[C@@]2(CC[C@@H]3CN(S(=O)(=O)CC(C)C)C[C@@H]32)C(=O)N1CC(C)C	-1.34%
c1cc(-c2noc(CN3CCn4c(nnc4C4CC4)C3)n2)cs1	-7.07%
CC(=Cc1ccccc1)CNCc1cccc(C(N)=O)c1	6.03%
COc1cc(N2C[C@H]3CN(CC(=O)N(C)C)C(=O)[C@H]3C2)ncn1	96.6%
CN1CCCC2(CCN(S(=O)(=O)c3ccc(-c4cnco4)s3)C2)C1=O (stereo not given)	5.84%
c1ccc(CN2C[C@@H]3COC[C@]3(COCc3ccncc3)C2)nc1	-76.1%
Cc1ccccc1CCNC(=O)C1CC(=O)N(CC(F)(F)F)C1 (stereo not given)	-6.17%
Cc1ncccc1CNCC1CCN(CC(C)O)CC1 (stereo not given)	-5.59%
Cc1cc(N2CCN(Cc3ccc(-c4cc[nH]n4)o3)CC2)cc(C)n1	2.17%
CC(C)CN1CCCC2(CCN(C(=O)c3cnccn3)C2)C1 (stereo not given)	2.39%

Compound	cytotoxicity at 10 µM
COc1ccc([C@@H]2CN(C(=O)CCn3cccn3)C[C@H]2NC(C)=O)cc1	7.18%
CC(=O)N1C[C@H](NC(=O)c2cscn2)[C@@H]2OCCC[C@@H]21	2.88%
c1ccc(-c2nnc(N3CCCC4(CCOC4)C3)s2)cc1 (stereo not given)	-2.37%
CCN(Cc1ccco1)C(C)c1nc(C)no1 (stereo not given)	-10.1%
O=C(Cc1ccsc1)N1CCc2ncc(Cn3cccn3)n2CC1	-81.5%
Cc1nccn1CCCn1cncc1-c1ccc2c(c1)CCC(C)N2C (stereo not given)	-4.98%
O=C(O)c1c(-c2cncnc2)ncc2c1CCN(CC1CCOC1)C2 (stereo not given)	-102%
c1ccc(N2CCC3(CCCN(c4ncccn4)C3)C2)nc1 (stereo not given)	-133%
Cn1cnc2c1C(COCC1CC1)CN(Cc1ccsc1)C2 (stereo not given)	-5.07%
CN1CC(=O)N(c2cccc(F)c2)CC12CCN(Cc1cnn(C)c1)C2 (stereo not given)	-5.87%
Cc1nc(CN2CCc3nc(NC(C)C)nc(C)c3C2)cs1	2.53%
Cc1nc(N2CCCC2)nc2c1CN(C(=O)N1CCOCC1)CC2	6.17%
O=C(NCc1cccnc1N1CCCCC1)c1ccc2cc[nH]c2c1	4.1%
Cc1c(Cn2cc(Cl)c(N)n2)cnn1C	-5.18%
CCc1c(C(=O)N2CCC3(CC(=O)NC3=O)C2)csc1C (stereo not given)	1.62%
CC(C)Cc1nc(-c2ccnc(N3CCNCC3)n2)no1	2.04%
CN1C(=O)CC(c2cnn(C)c2)C12CCN(C(=O)c1ccc[nH]1)CC2 (stereo not given)	6.74%
N#Cc1cccnc1NCc1ccc(S(=O)(=O)NCC2CCCO2)cc1 (stereo not given)	5.98%
CC(=O)N(C)Cc1ccc(OCc2cccs2)cc1	12.4%
O=C1NCc2ccccc2CC12CCN(Cc1ccccc1Cl)CC2	5.86%
Cc1cc(NCC(=O)N(C)C)c(C(N)=O)cc1F	-2.64%
Cc1cc(C(=O)N2CC[C@H]3C[C@H](c4ccncn4)O[C@@H]3C2)c(C)[nH]1	-70.1%

Compound	cytotoxicity at 10 µM
COc1cccc(-n2cc(CN(C)C(=O)c3cnc(O)cn3)cn2)c1	-14.7%
COCc1ccc(CNCc2c(C)nn(C)c2N(C)C)cc1	-16%
Cn1ccc(CN2CCC3(CC2)CC(Nc2ccccn2)CO3)n1 (stereo not given)	-1.19%
COCCN1CCC(c2cncc(-c3ccccc3C)n2)CC1	-15.1%
Cc1cc(CN2CCOC(C)(C(=O)N3CCOCC3)C2)no1 (stereo not given)	-24.2%
COc1ccc(C2CC(=O)Oc3cc(C)[nH]c(=O)c32)cc1 (stereo not given)	-3.16%
CCc1nc(C2CCCN2C(=O)c2cc[nH]n2)no1 (stereo not given)	-15.6%
Cc1cnn(CC2CCCN2C(=O)c2cccc(-n3ccc(C)n3)c2)c1 (stereo not given)	-19.2%
O=C(c1ccnn1-c1ccc2ccccn12)N1CCCC1	-102%
Cc1nsc(NC(=O)N2CCN(Cc3ccccc3F)C(=O)C2)n1	-4.25%
CC(=O)NC[C@]1(O)CCN(C(=O)c2ccc(C)c(F)c2)C[C@H]1O	-2.78%
O=C(c1cnccn1)N1CCCC(C2=Nc3ccccc3S(=O)(=O)N2)C1 (stereo not given)	-0.055%
CNc1ccc(C2CN(c3cc(C)nc(N)n3)CCO2)nc1 (stereo not given)	4.72%
CCOCC(=O)N1CC(=O)Nc2cc(Br)ccc21	8.09%
Fc1ccc(NC2CCCN(Cc3ccncc3)C2)cc1 (stereo not given)	3.58%
COCCN(CC1CC1)c1nc(CCN)nc2ccccc12	9.22%
CCc1nnc(CN(C)C2CCCN(Cc3noc(C4CC4)n3)C2)o1 (stereo not given)	2.27%
COc1cccc(CN(C)Cc2c(C)noc2C)c1OC	8.82%
O=C(c1cnccn1)N1CCCC2(CCCN2Cc2cccnc2)C1 (stereo not given)	-1.01%
COCCN1CCc2ccc(=O)n(Cc3csc(C)n3)c2CC1	4.68%
NC(=O)c1cc(C2CCCN(CCc3ccccn3)C2)n[nH]1 (stereo not given)	-8.44%
COc1cccc(CN2CCCC2Cn2nc(C)nc2C)c1 (stereo not given)	0.665%

Compound	cytotoxicity at 10 µM
Cc1ccc(CNC(=O)c2nn(C)c3c2CS(=O)(=O)CC3)o1	6.14%
Cc1csc([C@H]2C[C@H]3CN(Cc4cc(C)on4)CC[C@@H]3O2)n1	-98%
Cc1c(C(=O)N2CCC(C(O)c3ccc(Cl)cc3)CC2)cnn1C (stereo not given)	-0.916%
Nc1nc2c(c(N3CCCC(CN4CCCC4=O)C3)n1)CCNCC2 (stereo not given)	14.6%
O=S(=O)(CCNCc1ccc(Cl)cc1)N1CCOCC1	4.68%
O=C(CNc1ccc(F)cc1OCC(F)(F)F)NCC(F)(F)F	3.87%
CNC(=O)CCNC(=O)Nc1cccc(Cl)c1SC(F)F	1.29%
CNCc1cn(C[C@H]2CC3CCN2C[C@@H]3C(=O)Nc2ccccc2)nn1 (stereo not given in full)	-0.288%
Cc1ncsc1CN(Cc1ccccc1)Cc1ncc[nH]1	-3.22%
CN(C)C(=O)CO[C@H]1CN(Cc2cccc(C#N)c2)[C@@H]2COC[C@H]12	11.4%
Cc1ccc(CNC(=O)CN2CCOC(Cn3cccn3)C2)s1 (stereo not given)	-24.1%
O=C(Cn1cc(Cl)cn1)NCCN1CCC(O)(c2ccc(F)cc2)CC1	3.41%
Cc1c(NC(C)C(C)C)cccc1C(=O)NCc1nccn1C (stereo not given)	-5.99%
Cc1cccc2nc(CN3CCC(Cn4ccnn4)CC3)cc(=O)n12	2.62%
CCOC(=O)CSc1nnc(C(N)CC(C)C)o1 (stereo not given)	-8.32%
COc1ncccc1CNC1CCc2c(ccc(=O)n2CC2CC2)C1 (stereo not given)	-110%
Cc1c[nH]nc1C1CCCCN1C(=O)CC1(O)CCCCC1 (stereo not given)	-2.92%
Cn1cnc(S(=O)(=O)N2CCN(Cc3ccco3)CC2)c1Cl	-3.85%
c1cncc(O[C@@H]2CC[C@H]3[C@H]2OCCN3C2CCCC2)c1	1.76%
O=C(CN(Cc1ccco1)C1CC1)Nc1ccc(Br)cn1	-2.65%
Cc1ccc(C#N)c(N2CCC3(CCCN(C4CCOCC4)C3=O)C2)n1 (stereo not given)	-125%
Cc1noc(CN(CCO)Cc2cc(Br)ccc2F)n1	2.2%

Compound	cytotoxicity at 10 µM
CC(C)c1ccc(-n2ncc(C(=O)N(C)C3CCN(C)CC3)c2N)cc1	-6.57%
Cc1cc(C(=O)NCc2cccnc2N2CCCC(O)C2)c(C)o1 (stereo not given)	16.3%
O=C(c1cccc(C2CCNC2)c1)N1CCC(N2CCC(O)CC2)CC1 (stereo not given)	2.18%
Cc1ccccc1CS(=O)(=O)c1nnc(C(C)NC(=O)OC(C)(C)C)o1 (stereo not given)	-1%
O=S(=O)(CCCNC1CCc2ncnn2C1)c1ccccc1 (stereo not given)	2.53%
CCc1cc(CNC(=O)N2CCC(Cc3cnn(C)c3)C2)on1 (stereo not given)	-6.04%
CCS(=O)(=O)N1CCc2nnc(CN(C)C(C)C)n2CC1	0.872%
Cc1nc(NC(=O)C(C)N2CCN(c3ncccn3)CC2)sc1C (stereo not given)	4.79%
O=C(c1ccsc1)N1C[C@@H]2C[C@@H](c3nnc(C4CC4)o3)O[C@@H]2C1	-6.15%
O=C(NCCc1csc(-c2ncccn2)n1)c1cnn2c1CCCC2	-3.88%
CC(=O)N(C)CC(=O)NC1(c2ccc(Br)cc2)CC1	-10.7%
Cc1cccc(CN2C(=O)CCC23CCN(c2ccccn2)CC3)n1	3.2%
Cc1nc(CN2CCC3(C2)CN(C(=O)c2ccc[nH]2)C3)cs1	-112%
CCc1c(C(=O)O)nnn1-c1cc(C)cc(C)c1	-6.69%
COc1cccc(CNCc2ccc(F)c(Cl)c2)c1O	-13.7%
Fc1ccccc1CN1CCCN(c2ccc3cc[nH]c3n2)CC1	-15.2%
CC(C)NC(=O)[C@@H]1C[C@H](N)CN1C(=O)c1cc2c([nH]c1=O)CCCC2	10.5%
CNC(=O)CN1CCC(NC(=O)N(C)Cc2cc(C)on2)CC1	-0.626%
CC(=O)N1CC2(CCN(c3nccc4ccccc34)CC2)CC1C(=O)O (stereo not given)	4.65%
O=C(c1cccnc1)N1CCO[C@@H]2CNC[C@@H]21	-103%
CN(C)C(=O)C1OC2(CCNCC2)c2ccccc21 (stereo not given)	0.37%
CN(Cc1ccc2c(c1)OCO2)Cc1nc(-c2ccco2)no1	-1.64%
